ChEMBL document CHEMBL4130355, “Development of a series of novel 4-anlinoquinazoline derivatives possessing quinazoline skeleton: Design, synthesis, EGFR kinase inhibitory efficacy, and evaluation of anticancer activities in vitro” (Eur J Med Chem, 2017)

Legend:
[1] = tested on: HepG2; assay: Antiproliferative activity against human HepG2 cells after 72 hrs by MTT assay; format: functional, cell-based; conditions: HepG2, 72 h
[2] = tested on: DU-145; assay: Antiproliferative activity against human DU145 cells after 72 hrs by MTT assay; format: functional, cell-based; conditions: DU-145, 72 h
[3] = tested on: MCF7; assay: Antiproliferative activity against human MCF7 cells after 72 hrs by MTT assay; format: functional, cell-based; conditions: MCF7, 72 h
[4] = tested on: A549; assay: Antiproliferative activity against human A549 cells after 72 hrs by MTT assay; format: functional, cell-based; conditions: A549, 72 h
[5] = tested on: SH-SY5Y; assay: Antiproliferative activity against human SH-SY5Y cells after 72 hrs by MTT assay; format: functional, cell-based
[6] = tested on: HepG2; assay: Cytotoxicity against human HepG2 cells at 5 uM after 48 hrs by LDH release assay (reference value: 100%); format: functional
Procedure, shortened: (§1)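 HepG2 seeded at 1.0 × 10^5 cells/well, grown 24 h at 37 °C in 5% CO2, then dosed for 48 h. LDH in supernatant read on plate reader per kit. Maximal release (100% cytotoxicity) came from lysis with 2% (V/V) lysate for 1 h at 37 °C; medium-only cells served as natural release. Triplicate, three independent runs.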

[7] = tested on: HepG2; assay: Cytotoxicity against human HepG2 cells at 2.5 uM after 48 hrs by LDH release assay (reference value: 100%); format: functional
Procedure, shortened: (§2)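 LDH release. HepG2 cells at 1.0 × 10^5/well were incubated 24 h at 37 °C, then treated at 2.5–40 µM for 48 h. Cells lysed with 2% lysate for 1 h gave the full-release (100%) reference; medium-only cells were the low control. LDH in the supernatant was measured per kit. Triplicates, three independent repeats.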

[8] = tested on: HepG2; assay: Cytotoxicity against human HepG2 cells at 10 uM after 48 hrs by LDH release assay (reference value: 100%); format: functional; procedure, shortened: as §2
[9] = tested on: HepG2; assay: Cytotoxicity against human HepG2 cells at 20 uM after 48 hrs by LDH release assay (reference value: 100%); format: functional; procedure, shortened: as §2
[10] = tested on: HepG2; assay: Cytotoxicity against human HepG2 cells at 40 uM after 48 hrs by LDH release assay (reference value: 100%); format: functional; procedure, shortened: as §1

Compound	IC50 [1] [µM]	IC50 [2] [µM]	IC50 [3] [µM]	IC50 [4] [µM]	IC50 [5] [µM]	Activity [6] [%]	Activity [7] [%]	Activity [8] [%]	Activity [9] [%]	Activity [10] [%]
COc1cc2c(Nc3ccc(C#N)cc3)ncnc2cc1OCCCN(C)Cc1ccccc1	> 100	> 100	> 100	> 100	> 100					
COc1cc2c(Nc3ccc(C#N)cc3)ncnc2cc1OCCCN1CCC(N2CCCCC2)CC1	8.84	15.6	19.6	30.7	9.81					
COc1cc2c(Nc3ccc(C#N)cc3)ncnc2cc1OCCCN1CCC(CO)CC1	61.8	53.2	35.1	> 100	21.6					
CCN(CC)CCCOc1cc2ncnc(Nc3ccc(C#N)cc3)c2cc1OC	59.4	68.9	> 100	50.6	> 100					
COc1cc2c(Nc3ccc(C#N)cc3)ncnc2cc1OCCCN(C)CCO	45.2	17.4	41.4	29	83.7					
COc1cc2c(Nc3cccc(C#N)c3)ncnc2cc1OCCCN1CCOCC1	1.89	77.8	> 100	65.5	> 100					
COc1cc2c(Nc3cccc(C#N)c3)ncnc2cc1OCCCN1CCCC1	18.2	19.1	33.9	39.9	10.6					
COc1cc2c(Nc3ccc(C#N)cc3)ncnc2cc1OCCCN1CCCCC1	20.7	24.4	35.1	23.5	18.8					
COc1cc2c(Nc3ccc(C#N)cc3)ncnc2cc1OCCCN(CCO)CCO	40.3	20.2	36.8	26.1	48.1					
COc1cc2c(Nc3ccc(C#N)cc3)ncnc2cc1OCCCN1CCC(N(C)C)CC1	33.6	28.3	31	42.4	24.3					
COc1cc2c(Nc3cccc(C#N)c3)ncnc2cc1OCCCN1CCCCC1	29.5	29.1	44.8	37	11.2					
COc1cc2c(Nc3ccc(C#N)cc3)ncnc2cc1OCCCN(CCO)Cc1ccccc1	> 100	> 100	> 100	47.4	> 100					
COc1cc2c(Nc3cccc(C#N)c3)ncnc2cc1OCCCN1CCC(C)CC1	18.2	17.7	24.4	18.7	7.33					
COc1cc2c(Nc3ccc(C#N)cc3)ncnc2cc1OCCCN1CCc2ccccc2C1	> 100	> 100	> 100	> 100	> 100					
COc1cc2c(Nc3ccc(C#N)cc3)ncnc2cc1OCCCN1CCCCC1CCO (stereo not given)	> 100	> 100	> 100	> 100	> 100					
COc1cc2c(Nc3ccc(C#N)cc3)ncnc2cc1OCCCN1CCOCC1	0.77	98.2	> 100	59.4	> 100					
COc1cc2c(Nc3ccc(C#N)cc3)ncnc2cc1OCCCN1CCC(O)CC1	67.9	74.9	> 100	29.9	> 100					
COc1cc2ncnc(Nc3ccc(F)c(Cl)c3)c2cc1OCCCN1CCOCC1 [GEFITINIB]						48.69	42.08	45.36	45.24	47.62
CCOC(=O)C1CCN(CCCOc2cc3ncnc(Nc4ccc(C#N)cc4)c3cc2OC)CC1	57.7	52.3	34.9	89.9	47.2					
COc1cc2c(Nc3ccc(C#N)cc3)ncnc2cc1OCCCN1CCN(c2ccncc2)CC1	12.6	22.9	22.9	25.4	31.6					
COc1cc2c(Nc3ccc(C#N)cc3)ncnc2cc1OCCCN1CCC(C)CC1	32.1	16.6	43.1	32.3	7.9					
COc1cc2c(Nc3ccc(C#N)cc3)ncnc2cc1OCCCN(C)C	> 100	35.2	45	60.5	34.9					

Second part, led by results:

IC50 [1] [µM]	IC50 [2] [µM]	IC50 [3] [µM]	IC50 [4] [µM]	IC50 [5] [µM]	Compound	Activity [6] [%]	Activity [7] [%]	Activity [8] [%]	Activity [9] [%]	Activity [10] [%]
13.8	46.5	71.1	48.8	13	COc1cc2c(Nc3ccc(C#N)cc3)ncnc2cc1OCCCN1CCN(C)CC1					
2.11	5.87	9.07	6.91	12.6	CCN1CCN(CCCOc2cc3ncnc(Nc4ccccc4C#N)c3cc2OC)CC1					
18.3	12.1	23.1	27.7	6.89	COc1cc2c(Nc3cccc(C#N)c3)ncnc2cc1OCCCN1CCN(C)CC1					
14.2	15.3	15.2	14.7	13.4	COc1cc2c(Nc3ccccc3C#N)ncnc2cc1OCCCN1CCCCC1					
20.9	14.4	16.2	21.8	8.08	COc1cc2c(Nc3ccc(C#N)cc3)ncnc2cc1OCCCN1CCCC1					
9.58	34.4	29.9	16	5.44	CCN1CCN(CCCOc2cc3ncnc(Nc4ccc(C#N)cc4)c3cc2OC)CC1					
26.4	19.4	17.8	23.4	32.4	COc1cc2c(Nc3ccccc3C#N)ncnc2cc1OCCCN1CCN(C)CC1					
24.5	18.7	16.2	21.8	28.9	COc1cc2c(Nc3ccccc3C#N)ncnc2cc1OCCCN1CCCC1					
3.68	68.5	98.4	46.8	> 100	COc1cc2c(Nc3ccccc3C#N)ncnc2cc1OCCCN1CCOCC1					
13.7	18.2	19.9	18.7	6.27	CCN1CCN(CCCOc2cc3ncnc(Nc4cccc(C#N)c4)c3cc2OC)CC1					
4.03	11.9	31.9	22.7	29	COc1cc2c(Nc3ccccc3C#N)ncnc2cc1OCCCN1CCC(C)CC1					
28.1	29.3	25.2	9.82	36.8	COc1cc2c(Nc3ccc(C#N)cc3)ncnc2cc1OCCCN1CCN(CCO)CC1					
